# Laboratory results reported in ChEMBL document CHEMBL5634162, “Cyclohexylalanine-Containing α-Helical Amphipathic Peptide Targets Cardiolipin, Rescuing Mitochondrial Dysfunction in Kidney Injury” (J Med Chem, 2024).
# Activity calls are given as the source filed them. The rule behind the calls is not given here. Where a SMILES comes first, the peptide text is derived from it. Bridges are numbered along the chain shown (N, C = ends). Roman numbers before positions name the chains, in order. [ ]: non-standard residue; d: D form. The star is where a group is joined. 5TAMRA = CN(C)c1ccc2c(c1)Oc1cc(N(C)C)ccc1C21OC(=O)c2cc(C(=O)*)ccc21; Cha = N[C@@H](CC1CCCCC1)C(=O)O
# Experiments:
# [1] = tested on: Lipid bilayer; experiment: Binding affinity to DLCL-rich POPC/POPE by fluorescence based analysis
# [2] = tested on: Lipid bilayer; experiment: Binding affinity to cardiolipin-rich POPC/POPE by fluorescence based analysis
# Outline: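 NBD-labelled peptide monomer at 1 μM in PBS, mixed with liposomes of POPC/POPE (2:1) containing 10% CL, with CL-free POPC/POPE liposomes for comparison. Association was followed by NBD fluorescence (ex 467/em 536 nm), n = 3. For dissociation, liposomes were at 100 μM and unlabelled acetylated peptide was added stepwise up to 40 μM, with a 10 min dark incubation before each read.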
# [3] = Drug localization in mitochondria of human HeLa cells at EC50 incubated for 3 hrs by fluorescence based assay; format: ADME
Compound,Activity [1],Activity [2],Drug uptake [3]
CC(=O)N[C@@H](CC1CCCCC1)C(=O)N[C@@H](CS)C(=O)N[C@@H](CCCNC(=N)N)C(=O)N[C@@H](CC(C)C)C(=O)N[C@@H](CC1CCCCC1)C(=O)N[C@@H](CCCNC(=N)N)C(=O)N[C@@H](CCCNC(=N)N)C(=O)N[C@@H](CC1CCCCC1)C(=O)N[C@@H](CS)C(=O)N[C@@H](CCCNC(=N)N)C(N)=O (Ac-[Cha]CRL[Cha]RR[Cha]CR-NH2),Active,Active,
"CC(=O)N[C@@H](CC(C)C)C(=O)N[C@H]1CSSC[C@@H](C(=O)N[C@@H](CCCNC(=N)N)C(N)=O)NC(=O)[C@H](CC(C)C)NC(=O)[C@H](CCCNC(=N)N)NC(=O)[C@H](CCCNC(=N)N)NC(=O)[C@H](CC2CCCCC2)NC(=O)[C@H](CC(C)C)NC(=O)[C@H](CCCNC(=N)N)NC(=O)[C@@H](NC(=O)[C@H](CC(C)C)NC(=O)c2ccc3c(c2)C(=O)OC32c3ccc(N(C)C)cc3Oc3cc(N(C)C)ccc32)CSSC[C@@H](C(=O)N[C@@H](CCCNC(=N)N)C(N)=O)NC(=O)[C@H](CC(C)C)NC(=O)[C@H](CCCNC(=N)N)NC(=O)[C@H](CCCNC(=N)N)NC(=O)[C@H](CC2CCCCC2)NC(=O)[C@H](CC(C)C)NC(=O)[C@H](CCCNC(=N)N)NC1=O (I: Ac-LCRL[Cha]RRLCR-NH2 / II: 5TAMRA-LCRL[Cha]RRLCR-NH2; disulfide I:2-II:9, I:9-II:2)",,,53%
"CC(=O)N[C@@H](CC1CCCCC1)C(=O)N[C@H]1CSSC[C@@H](C(=O)N[C@@H](CCCNC(=N)N)C(N)=O)NC(=O)[C@H](CC2CCCCC2)NC(=O)[C@H](CCCNC(=N)N)NC(=O)[C@H](CCCNC(=N)N)NC(=O)[C@H](CC2CCCCC2)NC(=O)[C@H](CC2CCCCC2)NC(=O)[C@H](CCCNC(=N)N)NC(=O)[C@@H](NC(=O)[C@H](CC2CCCCC2)NC(=O)c2ccc3c(c2)C(=O)OC32c3ccc(N(C)C)cc3Oc3cc(N(C)C)ccc32)CSSC[C@@H](C(=O)N[C@@H](CCCNC(=N)N)C(N)=O)NC(=O)[C@H](CC2CCCCC2)NC(=O)[C@H](CCCNC(=N)N)NC(=O)[C@H](CCCNC(=N)N)NC(=O)[C@H](CC2CCCCC2)NC(=O)[C@H](CC2CCCCC2)NC(=O)[C@H](CCCNC(=N)N)NC1=O (I: Ac-[Cha]CR[Cha][Cha]RR[Cha]CR-NH2 / II: 5TAMRA-[Cha]CR[Cha][Cha]RR[Cha]CR-NH2; disulfide I:2-II:9, I:9-II:2)",,,53%
"CC(=O)N[C@@H](CC(C)C)C(=O)N[C@H]1CSSC[C@@H](C(=O)N[C@@H](CCCNC(=N)N)C(N)=O)NC(=O)[C@H](CC2CCCCC2)NC(=O)[C@H](CCCNC(=N)N)NC(=O)[C@H](CCCNC(=N)N)NC(=O)[C@H](CC2CCCCC2)NC(=O)[C@H](CC(C)C)NC(=O)[C@H](CCCNC(=N)N)NC(=O)[C@@H](NC(=O)[C@H](CC(C)C)NC(=O)c2ccc3c(c2)C(=O)OC32c3ccc(N(C)C)cc3Oc3cc(N(C)C)ccc32)CSSC[C@@H](C(=O)N[C@@H](CCCNC(=N)N)C(N)=O)NC(=O)[C@H](CC2CCCCC2)NC(=O)[C@H](CCCNC(=N)N)NC(=O)[C@H](CCCNC(=N)N)NC(=O)[C@H](CC2CCCCC2)NC(=O)[C@H](CC(C)C)NC(=O)[C@H](CCCNC(=N)N)NC1=O (I: Ac-LCRL[Cha]RR[Cha]CR-NH2 / II: 5TAMRA-LCRL[Cha]RR[Cha]CR-NH2; disulfide I:2-II:9, I:9-II:2)",,,53%
"CC(=O)N[C@@H](CC(C)C)C(=O)N[C@H]1CSSC[C@@H](C(=O)N[C@@H](CCCNC(=N)N)C(N)=O)NC(=O)[C@H](CC2CCCCC2)NC(=O)[C@H](CCCNC(=N)N)NC(=O)[C@H](CCCNC(=N)N)NC(=O)[C@H](CC(C)C)NC(=O)[C@H](CC2CCCCC2)NC(=O)[C@H](CCCNC(=N)N)NC(=O)[C@@H](NC(=O)[C@H](CC(C)C)NC(=O)c2ccc3c(c2)C(=O)OC32c3ccc(N(C)C)cc3Oc3cc(N(C)C)ccc32)CSSC[C@@H](C(=O)N[C@@H](CCCNC(=N)N)C(N)=O)NC(=O)[C@H](CC2CCCCC2)NC(=O)[C@H](CCCNC(=N)N)NC(=O)[C@H](CCCNC(=N)N)NC(=O)[C@H](CC(C)C)NC(=O)[C@H](CC2CCCCC2)NC(=O)[C@H](CCCNC(=N)N)NC1=O (I: Ac-LCR[Cha]LRR[Cha]CR-NH2 / II: 5TAMRA-LCR[Cha]LRR[Cha]CR-NH2; disulfide I:2-II:9, I:9-II:2)",,,53%
"CC(=O)N[C@@H](CC1CCCCC1)C(=O)N[C@H]1CSSC[C@@H](C(=O)N[C@@H](CCCNC(=N)N)C(N)=O)NC(=O)[C@H](CC(C)C)NC(=O)[C@H](CCCNC(=N)N)NC(=O)[C@H](CCCNC(=N)N)NC(=O)[C@H](CC2CCCCC2)NC(=O)[C@H](CC(C)C)NC(=O)[C@H](CCCNC(=N)N)NC(=O)[C@@H](NC(=O)[C@H](CC2CCCCC2)NC(=O)c2ccc3c(c2)C(=O)OC32c3ccc(N(C)C)cc3Oc3cc(N(C)C)ccc32)CSSC[C@@H](C(=O)N[C@@H](CCCNC(=N)N)C(N)=O)NC(=O)[C@H](CC(C)C)NC(=O)[C@H](CCCNC(=N)N)NC(=O)[C@H](CCCNC(=N)N)NC(=O)[C@H](CC2CCCCC2)NC(=O)[C@H](CC(C)C)NC(=O)[C@H](CCCNC(=N)N)NC1=O (I: Ac-[Cha]CRL[Cha]RRLCR-NH2 / II: 5TAMRA-[Cha]CRL[Cha]RRLCR-NH2; disulfide I:2-II:9, I:9-II:2)",,,53%
"CC(=O)N[C@@H](CC(C)C)C(=O)N[C@H]1CSSC[C@@H](C(=O)N[C@@H](CCCNC(=N)N)C(N)=O)NC(=O)[C@H](CC2CCCCC2)NC(=O)[C@H](CCCNC(=N)N)NC(=O)[C@H](CCCNC(=N)N)NC(=O)[C@H](CC2CCCCC2)NC(=O)[C@H](CC2CCCCC2)NC(=O)[C@H](CCCNC(=N)N)NC(=O)[C@@H](NC(=O)[C@H](CC(C)C)NC(=O)c2ccc3c(c2)C(=O)OC32c3ccc(N(C)C)cc3Oc3cc(N(C)C)ccc32)CSSC[C@@H](C(=O)N[C@@H](CCCNC(=N)N)C(N)=O)NC(=O)[C@H](CC2CCCCC2)NC(=O)[C@H](CCCNC(=N)N)NC(=O)[C@H](CCCNC(=N)N)NC(=O)[C@H](CC2CCCCC2)NC(=O)[C@H](CC2CCCCC2)NC(=O)[C@H](CCCNC(=N)N)NC1=O (I: Ac-LCR[Cha][Cha]RR[Cha]CR-NH2 / II: 5TAMRA-LCR[Cha][Cha]RR[Cha]CR-NH2; disulfide I:2-II:9, I:9-II:2)",,,53%
